Test results from ChEMBL document CHEMBL1145162, “6-aryl-8H-indeno[1,2-d]thiazol-2-ylamines: A1 adenosine receptor agonist allosteric enhancers having improved potency” (J Med Chem, 2005).

Assays:
Adenosine receptor A1 = biological target: T1, Adenosine receptor A1 (Homo sapiens, UniProt P30542); assay: Antagonist activity against adenosine A1 receptor; format: functional; design: concentration or dose not given beside the values
T1 sequence (P30542 whole entry): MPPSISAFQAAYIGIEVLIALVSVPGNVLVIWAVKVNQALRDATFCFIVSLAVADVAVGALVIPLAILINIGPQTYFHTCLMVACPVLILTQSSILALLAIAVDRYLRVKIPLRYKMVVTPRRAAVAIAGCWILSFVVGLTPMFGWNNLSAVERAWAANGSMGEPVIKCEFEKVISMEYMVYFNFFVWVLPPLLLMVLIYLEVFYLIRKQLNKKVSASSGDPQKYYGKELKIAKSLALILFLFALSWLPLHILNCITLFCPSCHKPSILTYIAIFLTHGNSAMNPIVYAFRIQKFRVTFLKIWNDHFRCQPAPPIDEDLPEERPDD
Procedure, shortened: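 Equilibrium binding on CHO-K1 hA1AR membranes (15 μg) in 10 mM HEPES pH 7.4, 1 mM EDTA, 1 U/mL adenosine deaminase, 4 nM [3H]CPX. Mixed with an equal volume of 200 μM enhancer in HEPES–10% DMSO; 200 μM NECA for nonspecific binding. Incubated 3 h at room temperature, then filtered.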

[1] = biological target: T2, Adenosine receptor A1 (Homo sapiens) (UniProt P30542); assay: (§1) In vitro allosteric enhancer (AE) activity for adenosine A1 receptor at 50 uM
T2 sequence (whole entry): T1 sequence (P30542 whole entry)
Procedure, shortened: (§2)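 Single-point screen on membranes from CHO-K1 cells stably expressing hA1AR. Candidate enhancer was added at 50 μM final for 5 min. Dissociation was then started with 8-cyclopentyltheophylline plus GTPγS and run 10 min. Score = % specific agonist binding remaining; two to three assays, each in triplicate.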

[2] = biological target: T2, Adenosine receptor A1 (Homo sapiens); assay: Allosteric enhancer (AE) activity against human adenosine A1 receptor at 50 uM; procedure, shortened: as §2
[3] = biological target: Adenosine receptor A2a (Homo sapiens) (UniProt P29274); assay: In vitro allosteric enhancer (AE) activity for adenosine A2A receptor at 50 uM
[4] = biological target: T2, Adenosine receptor A1 (Homo sapiens); assay: Inhibition of human adenosine receptor A1 at 10 uM
Procedure, shortened: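 CHO-K1 hA1AR membranes at 0.5 mg/mL in 10 mM HEPES pH 7.4 with 1 mM EDTA, 1 U/mL adenosine deaminase, 5 mM MgCl2 and 2 nM [3H]CPX. Mixed 1:1 with buffer containing 20 μM enhancer. Equilibrium 3 h at room temperature; 100 μM NECA defined nonspecific binding. Inhibition expressed relative to control specific binding; duplicate assays.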

[5] = biological target: T3, Adenosine receptor A3 (Homo sapiens) (UniProt P0DMS8); assay: In vitro allosteric enhancer (AE) activity for adenosine A3 receptor at 50 uM
T3 sequence (whole entry): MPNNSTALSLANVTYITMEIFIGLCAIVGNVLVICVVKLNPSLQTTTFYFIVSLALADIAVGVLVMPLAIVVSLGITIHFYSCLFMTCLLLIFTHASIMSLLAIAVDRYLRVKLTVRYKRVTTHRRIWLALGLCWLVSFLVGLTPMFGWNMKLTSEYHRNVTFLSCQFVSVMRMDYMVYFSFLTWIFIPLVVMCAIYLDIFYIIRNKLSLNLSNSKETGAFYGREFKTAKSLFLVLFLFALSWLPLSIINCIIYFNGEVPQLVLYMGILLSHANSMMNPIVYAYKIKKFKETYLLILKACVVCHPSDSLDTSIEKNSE

[6] = biological target: T4, Adenosine receptor A1 (Rattus norvegicus) (UniProt P25099); assay: Allosteric enhancer (AE) activity against rat adenosine A1 receptor at 50 uM
T4 sequence (whole entry): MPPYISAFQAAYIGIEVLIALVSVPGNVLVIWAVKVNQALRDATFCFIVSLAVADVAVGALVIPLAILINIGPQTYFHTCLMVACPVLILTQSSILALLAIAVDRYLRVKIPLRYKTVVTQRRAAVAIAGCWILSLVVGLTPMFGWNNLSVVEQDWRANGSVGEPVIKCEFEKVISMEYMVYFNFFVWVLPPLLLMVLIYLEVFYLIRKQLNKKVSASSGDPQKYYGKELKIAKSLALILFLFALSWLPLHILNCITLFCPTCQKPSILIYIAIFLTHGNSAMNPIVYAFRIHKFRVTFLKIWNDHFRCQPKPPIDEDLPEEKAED

[7] = biological target: T3, Adenosine receptor A3 (Homo sapiens); assay: Inhibition of human adenosine receptor A3 at 10 uM
[8] = biological target: T2, Adenosine receptor A1 (Homo sapiens); assay: In vitro allosteric enhancer (AE) activity for adenosine A1 receptor maximal score from curve fitting
[9] = biological target: T4, Adenosine receptor A1 (Rattus norvegicus); assay: Allosteric enhancer (AE) activity against rat adenosine A1 receptor
[10] = biological target: T2, Adenosine receptor A1 (Homo sapiens); assay: as §1; procedure, shortened: as §2; remark: listed apart in the source
[11] = biological target: T2, Adenosine receptor A1 (Homo sapiens); assay: Allosteric enhancer activity against adenosine A1 receptor
[12] = biological target: T2, Adenosine receptor A1 (Homo sapiens); assay: as §1; procedure, shortened: as §2; remark: listed apart in the source

Sequence of Adenosine receptor A2a (Homo sapiens) (P29274 whole entry): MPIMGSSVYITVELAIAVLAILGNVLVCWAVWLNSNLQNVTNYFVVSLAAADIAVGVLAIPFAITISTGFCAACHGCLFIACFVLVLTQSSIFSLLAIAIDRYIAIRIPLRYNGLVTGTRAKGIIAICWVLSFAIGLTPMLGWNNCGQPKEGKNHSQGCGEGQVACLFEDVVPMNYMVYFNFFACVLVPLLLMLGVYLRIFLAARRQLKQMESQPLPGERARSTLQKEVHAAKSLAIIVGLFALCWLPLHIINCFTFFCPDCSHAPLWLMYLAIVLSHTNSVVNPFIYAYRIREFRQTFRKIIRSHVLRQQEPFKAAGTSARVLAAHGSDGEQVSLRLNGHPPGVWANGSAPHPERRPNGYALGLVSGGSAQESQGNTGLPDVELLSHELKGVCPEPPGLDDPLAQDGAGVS

| Compound | Inhibition (Adenosine receptor A1) | Alloste ic enhan er (AE) [1] | Alloste ic enhan er (AE) [2] | Alloste ic enhan er (AE) [3] | inhibition [4] | Alloste ic enhan er (AE) [5] | Alloste ic enhan er (AE) [6] | inhibition [7] | Allosteric enhancer (AE) [8] | Alloste ic enhan er (AE) [9] | Alloste ic enhan er (AE) [10] | EC50 [11] | Alloste ic enhan er (AE) [12] |
| --- | --- | --- | --- | --- | --- | --- | --- | --- | --- | --- | --- | --- | --- |
| COc1ccc(-c2ccc3c(c2)Cc2sc(N)nc2-3)cc1OC | 19.2% | 82% | 83.9% | 0.2% | 18.8% | 10.1% | 39.1% | 45% | 82.7% |  |  |  |  |
| Nc1nc2c(s1)Cc1cc(-c3ccc4c(c3)OCO4)ccc1-2 | 11.6% | 82% | 90.7% | 0% | 10.5% | 2.9% |  | 22.5% | 91% | 48.8% |  |  |  |
| CN(C)c1ccc(-c2ccc3c(c2)Cc2sc(N)nc2-3)cc1 | 12.5% | 81% | 67.9% | 3.4% | 23.1% | 24.8% |  | 38.6% |  | 31.7% | 81.8% |  |  |
| Nc1nc2c(s1)Cc1cc(-c3ccccc3C(F)(F)F)ccc1-2 | > 10% | 50.1% |  | 0% |  | 6.6% |  |  | 57% |  |  | 5.1 µM |  |
| Nc1nc2c(s1)Cc1cc(-c3cccc4ccccc34)ccc1-2 | > 13% | 61.2% |  | 0% |  | 4.2% |  |  | 65.6% |  |  | 3 µM |  |
| Nc1nc2c(s1)Cc1cc(-c3ccccc3[N+](=O)[O-])ccc1-2 | 8.3% | 40.1% |  | 0% |  | 0% |  |  | 49.7% |  |  | 6.3 µM |  |
| Nc1nc2c(s1)Cc1cc(-c3ccc(Cl)c(Cl)c3)ccc1-2 | 8% | 45.3% |  | 0% |  | 0% |  |  | 22.6% |  |  | > 10 µM |  |
| Cc1ccc(C)c(-c2ccc3c(c2)Cc2sc(N)nc2-3)c1 | > 10% | 47.7% |  | 0% |  | 0% |  |  | 51% |  |  | 7.3 µM |  |
| COc1ccc(-c2ccc3c(c2)Cc2sc(N)nc2-3)cc1 | 13.3% | 87% | 72% | 0% | 25.2% | 18% |  | 37.6% |  | 32.3% |  |  | 90.2% |
| Nc1nc2c(s1)Cc1cc(-c3cccc(C(F)(F)F)c3)ccc1-2 | > 10% | 15.8% |  | 0% |  | 0% |  |  |  |  |  | > 10 µM |  |
| Nc1nc2c(s1)Cc1cc(-c3cccc([N+](=O)[O-])c3)ccc1-2 | 8.3% | 13% |  | 0% |  | 0% |  |  |  |  |  | > 10 µM |  |
| COc1cc(-c2ccc3c(c2)Cc2sc(N)nc2-3)cc(OC)c1OC | 11.8% | 23.3% |  | 0% |  | 0.8% |  |  |  |  |  | > 10 µM |  |
| Cc1ccccc1-c1ccc2c(c1)Cc1sc(N)nc1-2 | 34.4% | 36.6% |  | 0% |  | 0% |  |  |  |  |  | > 10 µM |  |
